“And” between values parts separate entries of the source, which are not always exact repeats. Identical values can stand only once. Each block holds one molecule with its values, some of them ahead of it.
Key:
[1] = reference compound; cited from earlier work
[2] = one hour at 37 °C
[3] = biological target: T1, mGluR1 (Rattus norvegicus, UniProt P23385); assay: PET imaging, specific binding in rat brain; type: in vivo; conditions: baseline vs blocked scans
[4] = test system: ABCB1 (P-gp); conditions: wild type vs knock-out mice, PET
[5] = biological target: ABCG2 (BCRP) (Mus musculus, UniProt Q7TMS5); conditions: wild type vs knock-out mice, PET
[6] = LogD7.4 measurement in octanol; type: physicochemical; conditions: n = 6
[7] = biological target: mGluR5 (Rattus norvegicus, UniProt P31424); assay: PET imaging, cross-reactivity with mGluR5 receptors; type: in vivo
Chain of mGluR5 (P31424 21-1203): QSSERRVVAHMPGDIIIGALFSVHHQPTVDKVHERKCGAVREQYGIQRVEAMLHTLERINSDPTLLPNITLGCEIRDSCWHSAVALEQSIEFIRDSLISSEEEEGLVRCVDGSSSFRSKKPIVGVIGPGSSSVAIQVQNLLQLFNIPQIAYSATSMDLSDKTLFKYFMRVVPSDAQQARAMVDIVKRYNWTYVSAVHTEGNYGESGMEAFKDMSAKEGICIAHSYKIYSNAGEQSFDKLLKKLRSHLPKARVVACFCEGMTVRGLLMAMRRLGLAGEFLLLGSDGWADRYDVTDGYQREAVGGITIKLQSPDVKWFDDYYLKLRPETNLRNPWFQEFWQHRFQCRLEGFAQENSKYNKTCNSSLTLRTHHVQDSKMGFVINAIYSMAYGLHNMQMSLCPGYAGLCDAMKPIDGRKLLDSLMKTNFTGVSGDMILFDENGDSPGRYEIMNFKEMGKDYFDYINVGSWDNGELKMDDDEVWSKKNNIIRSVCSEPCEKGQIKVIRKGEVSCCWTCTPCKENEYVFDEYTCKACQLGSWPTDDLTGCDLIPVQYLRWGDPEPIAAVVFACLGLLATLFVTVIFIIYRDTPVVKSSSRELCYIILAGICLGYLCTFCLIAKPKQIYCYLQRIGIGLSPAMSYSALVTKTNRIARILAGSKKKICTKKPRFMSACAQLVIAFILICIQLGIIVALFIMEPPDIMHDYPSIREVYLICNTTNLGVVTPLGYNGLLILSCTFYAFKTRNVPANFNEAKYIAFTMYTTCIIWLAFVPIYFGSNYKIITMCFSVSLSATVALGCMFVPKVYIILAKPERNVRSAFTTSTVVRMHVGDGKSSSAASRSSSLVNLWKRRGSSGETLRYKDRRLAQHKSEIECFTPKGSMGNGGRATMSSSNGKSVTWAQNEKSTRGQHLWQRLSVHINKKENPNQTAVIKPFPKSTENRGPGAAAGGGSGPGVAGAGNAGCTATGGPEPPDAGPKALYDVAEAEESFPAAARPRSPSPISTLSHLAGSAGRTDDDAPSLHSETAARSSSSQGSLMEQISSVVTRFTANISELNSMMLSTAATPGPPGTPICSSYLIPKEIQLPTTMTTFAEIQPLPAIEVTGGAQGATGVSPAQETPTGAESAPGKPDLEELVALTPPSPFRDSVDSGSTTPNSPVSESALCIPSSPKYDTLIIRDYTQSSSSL

[8] = biological target: T1, mGluR1; assay: pharmacological validation: blocking of LY2428703 tracer specific binding; type: in vivo; conditions: i.v. administration, LY2428703 as non-labeled tracer
[9] = metabolic stability in liver microsomes, mouse; type: in vitro ADME; conditions: mouse hepatic microsomes, 30 minutes, n = 3
[10] = calibrated Mouse Brain Uptake Assay; conditions: cMBUA
[11] = biological target: T2, mGluR1 (Homo sapiens, UniProt Q13255); assay: competition binding assay with 3H-LSN456066, human; conditions: humans
T2 sequence (Q13255 19-1194): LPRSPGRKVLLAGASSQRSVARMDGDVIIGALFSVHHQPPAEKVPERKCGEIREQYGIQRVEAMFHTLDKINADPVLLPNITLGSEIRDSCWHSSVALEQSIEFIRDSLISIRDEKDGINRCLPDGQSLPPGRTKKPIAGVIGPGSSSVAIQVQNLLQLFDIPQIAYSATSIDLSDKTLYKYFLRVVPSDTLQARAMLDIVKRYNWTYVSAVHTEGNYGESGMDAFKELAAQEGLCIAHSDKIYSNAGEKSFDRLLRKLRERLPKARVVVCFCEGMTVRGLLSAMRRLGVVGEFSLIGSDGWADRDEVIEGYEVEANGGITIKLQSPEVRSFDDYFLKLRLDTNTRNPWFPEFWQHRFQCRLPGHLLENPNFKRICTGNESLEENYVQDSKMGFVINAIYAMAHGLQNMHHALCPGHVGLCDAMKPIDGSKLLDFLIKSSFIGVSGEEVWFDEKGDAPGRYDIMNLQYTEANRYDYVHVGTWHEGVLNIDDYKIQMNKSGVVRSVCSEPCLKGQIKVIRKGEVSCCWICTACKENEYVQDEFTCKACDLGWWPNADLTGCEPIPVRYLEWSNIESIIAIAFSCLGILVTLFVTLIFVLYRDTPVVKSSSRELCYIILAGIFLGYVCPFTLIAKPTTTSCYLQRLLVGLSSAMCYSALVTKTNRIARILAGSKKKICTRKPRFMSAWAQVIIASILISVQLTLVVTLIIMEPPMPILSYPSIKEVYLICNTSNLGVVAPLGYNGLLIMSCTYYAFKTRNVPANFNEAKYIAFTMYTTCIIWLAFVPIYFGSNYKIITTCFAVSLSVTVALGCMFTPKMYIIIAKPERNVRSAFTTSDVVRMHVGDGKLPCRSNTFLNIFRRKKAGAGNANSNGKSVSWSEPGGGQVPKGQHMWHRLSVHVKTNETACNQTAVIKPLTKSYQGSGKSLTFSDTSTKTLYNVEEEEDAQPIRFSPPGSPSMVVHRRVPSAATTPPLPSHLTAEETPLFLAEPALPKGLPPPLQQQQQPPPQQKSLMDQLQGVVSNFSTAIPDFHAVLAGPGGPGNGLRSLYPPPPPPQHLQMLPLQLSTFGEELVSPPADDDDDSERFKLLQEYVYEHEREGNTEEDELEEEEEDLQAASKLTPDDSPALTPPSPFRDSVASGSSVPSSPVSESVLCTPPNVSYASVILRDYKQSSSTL

[12] = mouse, in vivo
[13] = biological target: T2, mGluR1; type: cell-based; conditions: from IC50 8.9 and 118 nM
Procedure, shortened: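 Calcium mobilization was measured in cells expressing individual human mGlu receptors (1, 2, 3, 4, 5, 7, 8). Agonism: % stimulation by test compound alone relative to maximal glutamate response. Antagonism: % inhibition of the EC90 glutamate response. Potentiation: % increase of an EC10 glutamate response relative to the ECmax response.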

[14] = metabolic stability in liver microsomes, dog; type: in vitro ADME; conditions: dog hepatic microsomes, 30 minutes, n = 3
[15] = metabolic stability in liver microsomes, rat; type: in vitro ADME; conditions: rat hepatic microsomes, 30 minutes, n = 2
[16] = metabolic stability in liver microsomes, monkey; type: in vitro ADME; conditions: monkey hepatic microsomes, 30 minutes, n = 2
[17] = biological target: human P-gp (Homo sapiens, UniProt P08183); assay: P-gp substrate identification in MDCK cells transfected with wild-type MDR1; type: in vitro ADME
Chain of human P-gp (P08183 whole entry): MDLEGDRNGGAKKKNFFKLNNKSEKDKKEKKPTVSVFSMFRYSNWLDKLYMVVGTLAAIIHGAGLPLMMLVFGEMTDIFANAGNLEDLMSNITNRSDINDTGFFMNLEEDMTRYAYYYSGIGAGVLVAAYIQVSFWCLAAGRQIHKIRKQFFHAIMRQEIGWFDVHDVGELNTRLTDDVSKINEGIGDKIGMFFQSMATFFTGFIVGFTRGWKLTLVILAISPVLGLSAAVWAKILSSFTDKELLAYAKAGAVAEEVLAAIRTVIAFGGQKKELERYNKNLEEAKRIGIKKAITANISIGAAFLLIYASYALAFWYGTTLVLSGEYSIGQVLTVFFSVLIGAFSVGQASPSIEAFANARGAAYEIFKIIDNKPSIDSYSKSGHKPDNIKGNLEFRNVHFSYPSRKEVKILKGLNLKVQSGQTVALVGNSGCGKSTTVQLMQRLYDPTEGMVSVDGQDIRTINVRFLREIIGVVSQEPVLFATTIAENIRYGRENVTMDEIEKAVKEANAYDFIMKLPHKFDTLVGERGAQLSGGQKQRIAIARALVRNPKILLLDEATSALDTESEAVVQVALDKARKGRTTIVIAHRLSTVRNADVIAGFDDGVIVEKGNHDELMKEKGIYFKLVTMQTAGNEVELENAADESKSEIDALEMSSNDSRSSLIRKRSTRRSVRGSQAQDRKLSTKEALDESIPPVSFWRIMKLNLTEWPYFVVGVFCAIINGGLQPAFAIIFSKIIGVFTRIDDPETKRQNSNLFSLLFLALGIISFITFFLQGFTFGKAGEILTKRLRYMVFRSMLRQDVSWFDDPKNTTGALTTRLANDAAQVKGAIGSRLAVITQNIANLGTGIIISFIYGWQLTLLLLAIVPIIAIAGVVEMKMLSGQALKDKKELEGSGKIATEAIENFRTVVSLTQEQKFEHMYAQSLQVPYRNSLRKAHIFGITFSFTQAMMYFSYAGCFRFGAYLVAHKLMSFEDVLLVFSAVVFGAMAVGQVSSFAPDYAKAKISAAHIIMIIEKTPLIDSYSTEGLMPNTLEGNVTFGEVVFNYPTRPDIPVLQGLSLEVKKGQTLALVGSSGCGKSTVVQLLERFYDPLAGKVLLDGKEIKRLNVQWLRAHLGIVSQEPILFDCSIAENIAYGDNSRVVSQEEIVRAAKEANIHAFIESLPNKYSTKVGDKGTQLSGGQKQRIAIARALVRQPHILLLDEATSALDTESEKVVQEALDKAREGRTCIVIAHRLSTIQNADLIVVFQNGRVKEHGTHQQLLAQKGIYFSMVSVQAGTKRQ

[18] = LC-MS/MS rat brain kinetic analysis with non-labeled tracer; type: in vivo; conditions: 10 μg/kg dose, 15 minutes
[19] = biological target: T1, mGluR1; assay: mGluR1 occupancy experiment, non-labeled JNJ16259685 as tracer; type: in vivo; conditions: oral administration
[20] = rat brain, 30 minutes after injection
[21] = rat cerebellum, 30 minutes after injection
[22] = rat, 30 minutes after injection
[23] = tissue without blood, mean of two measurements
[24] = MDCK monolayers overexpressing human P-gp

T1 sequence (P23385 19-1199): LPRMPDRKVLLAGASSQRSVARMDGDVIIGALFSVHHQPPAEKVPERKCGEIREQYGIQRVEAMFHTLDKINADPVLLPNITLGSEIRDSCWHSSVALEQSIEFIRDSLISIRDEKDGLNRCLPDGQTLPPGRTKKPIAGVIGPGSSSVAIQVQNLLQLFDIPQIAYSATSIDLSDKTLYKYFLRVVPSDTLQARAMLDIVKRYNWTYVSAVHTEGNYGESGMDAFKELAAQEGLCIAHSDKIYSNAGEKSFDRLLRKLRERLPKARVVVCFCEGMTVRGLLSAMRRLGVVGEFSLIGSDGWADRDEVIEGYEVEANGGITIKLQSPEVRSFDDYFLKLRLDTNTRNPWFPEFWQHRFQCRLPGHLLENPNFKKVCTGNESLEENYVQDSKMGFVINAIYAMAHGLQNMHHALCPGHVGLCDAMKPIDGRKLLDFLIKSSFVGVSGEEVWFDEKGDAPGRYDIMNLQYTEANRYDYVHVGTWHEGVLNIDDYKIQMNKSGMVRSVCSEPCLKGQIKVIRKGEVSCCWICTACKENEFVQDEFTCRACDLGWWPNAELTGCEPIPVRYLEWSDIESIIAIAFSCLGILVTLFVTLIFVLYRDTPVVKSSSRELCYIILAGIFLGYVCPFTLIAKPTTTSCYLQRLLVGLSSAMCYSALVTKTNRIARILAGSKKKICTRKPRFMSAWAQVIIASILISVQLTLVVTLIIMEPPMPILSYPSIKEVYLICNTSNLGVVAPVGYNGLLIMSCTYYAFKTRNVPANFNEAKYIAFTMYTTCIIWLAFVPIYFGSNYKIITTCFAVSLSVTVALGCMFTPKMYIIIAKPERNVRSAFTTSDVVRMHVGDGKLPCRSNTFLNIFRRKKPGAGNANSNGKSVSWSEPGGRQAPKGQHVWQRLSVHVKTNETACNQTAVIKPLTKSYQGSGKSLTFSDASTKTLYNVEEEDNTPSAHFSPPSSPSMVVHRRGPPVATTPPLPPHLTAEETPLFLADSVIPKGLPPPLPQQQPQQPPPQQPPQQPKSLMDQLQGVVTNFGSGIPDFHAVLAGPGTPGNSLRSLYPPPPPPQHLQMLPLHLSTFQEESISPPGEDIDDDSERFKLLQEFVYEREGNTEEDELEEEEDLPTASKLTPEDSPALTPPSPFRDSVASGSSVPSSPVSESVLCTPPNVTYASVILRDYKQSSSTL

SMILES: [3H]O[3H] [tritiated water]
- brain levels, percent of the dose [1]: 1.9 ± 0.2%

SMILES: Cc1c(-c2ccc(O[11CH3])cc2)nsc1NC(=O)[C@@H]1C[C@H]1C [^11C-LY2428703]
- stability in rat whole blood and brain homogenates [2]: no biotransformation products were detected
- PET signal in rat cerebellum [3]: large specific and displaceable signal
- substrate for ABCB1 transporter at the blood-brain barrier [4]: not a substrate
- substrate for ABCG2 transporter at the blood-brain barrier [5]: not a substrate
- LogD7.4 [6]: 4.02 ± 0.09
- affinity for mGluR5s in vivo (PET) ([7]; rats pretreated with MTEP 5 mg/kg): negligible affinity
- regional concentration ratios of the radiometabolite (cerebellum/brain, cerebellum/plasma, brain/plasma): < 1.0
- parent radioligand, % of brain radioactivity [20]: 82.7%
- radiometabolite, % of brain radioactivity [20]: 17.2%
- parent radioligand, % of cerebellar radioactivity [21]: 96.2% and > 96%
- radiometabolite, % of cerebellar radioactivity [21]: ~ 3.5% and 3.7% and 3–4%
- parent radioligand, % of plasma radioactivity (rat plasma, 30 minutes after injection): 75%
- %SUV concentration of parent in brain [22]: 49 %SUV
- %SUV concentration of parent in cerebellum [22]: 156 %SUV
- %SUV concentration of parent in plasma [22]: 122 %SUV
- %SUV concentration of parent in urine [22]: 2.7 %SUV
- %SUV concentration of the major radiometabolite in brain [22]: 10.2 %SUV
- %SUV concentration of the major radiometabolite in cerebellum [22]: 6.1 %SUV
- %SUV concentration of the major radiometabolite in plasma [22]: 38.5 %SUV
- %SUV concentration of the major radiometabolite in urine [22]: 161 %SUV
- parent concentration ratio brain/plasma [22]: < 1.0
- parent concentration ratio cerebellum/brain [22]: 3.2 and 3.2–3.5
- parent concentration ratio cerebellum/plasma [22]: 1.3
- parent radioligand in brain [23]: 48 %SUV
- parent radioligand in cerebellum [23]: 169 %SUV
- parent radioligand, % of brain activity [23]: 82.5%
- parent radioligand, % of cerebellar activity [23]: 95.8%
- radiometabolite in brain [23]: 9.5 %SUV
- radiometabolite in cerebellum [23]: 5.6 %SUV
- radiometabolite, % of brain activity [23]: 16.5%
- radiometabolite, % of cerebellar activity [23]: 3.3%

SMILES: COC1CCC(C(=O)c2ccc3nc4c(cc3c2)CCCO4)CC1 (stereo not drawn) [JNJ16259685]
- in vivo mGluR1 ED50 [8]: 1.4 ± 0.1 mg/kg

- effect of pretreatment on forebrain uptake of 11C-LY2428703 ([7]; 5 mg/kg, rat, n=2): not affected
SMILES: Cc1nc(C#Cc2cccnc2)cs1 [MTEP, 3-((2-Methyl-4-thiazolyl)ethynyl)pyridine, reference compound]

- percent of compound metabolized [9]: 79.5 ± 14.7%
- dose distributed to brain as percent of cardiac output [10]: 84%
- blood-brain barrier permeability coefficient ([10]; mouse): 19 ×10⁻⁶ cm/s
- percent of dose delivered to the brain ([10]; mouse, over the 10-fold range of doses): 1.2–1.6% and 1.6 ± 0.2%
- affinity of LY2428703 relative to LSN2606428 [11]: about 20 fold
- clearance from brain, percent loss in concentration from five to 60 minutes [12]: > 95%
- clearance from plasma, percent loss in concentration from five to 60 minutes [12]: > 95%
- affinity for mGluR1 relative to mGluR5 [13]: > 10 fold
- percent of compound metabolized [14]: 65.0 ± 15.5%
- percent of compound metabolized [15]: 91.1 ± 3.4%
- percent of compound metabolized [16]: 90.1 ± 3.1%
- B-A/A-B flux ratio [17, 24]: ~ 1.0
- P-gp substrate identification [17, 24]: not a P-gp substrate
- mass balance recovery ([17]; MDCK monolayers, n=8): 108 ± 10%
- passive permeability coefficient ([17]; MDCK monolayers, n=8): 62 ± 3 ×10⁻⁶ cm/s and 60 ×10⁻⁶ cm/s
- tracer level in rat cerebellum [18]: 330 % SUV
- rat mGluR1 occupancy [19]: dose-dependently occupied
SMILES: COc1ccc(-c2nsc(NC(=O)[C@@H]3C[C@H]3C)c2C)cc1 [LY2428703]

From publication PMC3537910 (European journal of nuclear medicine and molecular imaging, 2012)
